Compound activity: PubChem, Johns Hopkins Ion Channel Center
Only some compounds are listed: those with a hit (about 3.7% of all), similar ones and a draw of the others.
hERG protect = compounds protecting human hERG from proarrhythmic drug block; Q12809; CHO-hERG, FluxOR thallium flux, dofetilide IC70 present; activation (rescue from dofetilide block), less the hit threshold, % at 10 µM; 310,000 tested, 0.51% active; AID 1511;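 active = activation above the mean of controls blocked by dofetilide plus 5 SD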;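 also: thallium influx through hERG after potassium depolarization seen as dye fluorescence rise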
Target sequence (Q12809 whole entry, looked up): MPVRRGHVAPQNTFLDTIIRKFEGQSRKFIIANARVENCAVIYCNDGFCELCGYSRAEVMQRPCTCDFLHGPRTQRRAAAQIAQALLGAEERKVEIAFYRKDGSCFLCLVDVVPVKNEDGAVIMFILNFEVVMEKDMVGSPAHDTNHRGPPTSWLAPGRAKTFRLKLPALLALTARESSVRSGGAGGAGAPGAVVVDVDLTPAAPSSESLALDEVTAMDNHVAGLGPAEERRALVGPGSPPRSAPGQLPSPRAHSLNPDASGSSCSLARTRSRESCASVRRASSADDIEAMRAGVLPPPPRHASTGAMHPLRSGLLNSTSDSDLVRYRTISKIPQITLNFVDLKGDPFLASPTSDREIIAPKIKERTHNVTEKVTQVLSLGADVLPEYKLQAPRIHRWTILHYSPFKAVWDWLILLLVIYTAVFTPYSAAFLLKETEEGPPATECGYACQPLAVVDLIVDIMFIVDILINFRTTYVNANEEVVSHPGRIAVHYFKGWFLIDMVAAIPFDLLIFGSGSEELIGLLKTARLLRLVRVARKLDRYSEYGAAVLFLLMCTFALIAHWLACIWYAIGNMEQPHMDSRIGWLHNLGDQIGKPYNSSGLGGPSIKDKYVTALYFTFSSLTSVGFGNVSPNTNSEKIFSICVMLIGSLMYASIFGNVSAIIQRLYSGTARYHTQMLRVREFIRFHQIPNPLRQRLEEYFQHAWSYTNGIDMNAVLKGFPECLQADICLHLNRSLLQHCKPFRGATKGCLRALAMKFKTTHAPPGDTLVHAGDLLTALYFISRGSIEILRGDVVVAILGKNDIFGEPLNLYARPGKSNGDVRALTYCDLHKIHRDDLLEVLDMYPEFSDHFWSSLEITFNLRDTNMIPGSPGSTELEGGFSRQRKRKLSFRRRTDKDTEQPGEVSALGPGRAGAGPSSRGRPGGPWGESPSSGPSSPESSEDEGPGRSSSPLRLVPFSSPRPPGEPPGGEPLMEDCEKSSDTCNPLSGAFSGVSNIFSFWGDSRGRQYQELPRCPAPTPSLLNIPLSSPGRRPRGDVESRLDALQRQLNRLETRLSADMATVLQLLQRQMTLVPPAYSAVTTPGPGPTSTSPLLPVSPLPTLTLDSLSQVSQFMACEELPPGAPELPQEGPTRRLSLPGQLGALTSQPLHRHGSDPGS
KCNK3 block = human KCNK3 channel inhibition, primary screen | O14649 | CHO-KCNK3 thallium flux, FluxOR fluorescence; active compounds read low | B-score at 10 µM | 340,000 tested, 0.84% active | AID 602410;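 active = B-score under library mean minus 4 SD, starting fluorescence ratio at most library mean plus 5 SD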;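 also: more negative B-score means stronger inhibition of thallium flux through KCNK3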
KCNQ1 block = inhibitors of human KCNQ1 potassium channel; P51787; CHO-K1 KCNQ1, FluxOR thallium flux fluorescence; active compounds read high; B-score at 10 µM; 310,000 tested, 1.3% active;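 active = compounds whose thallium flux B-score, printed positive for inhibition, exceeds three library SD while starting fluorescence stays within three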;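 also: channel opened by potassium depolarization with thallium stimulus after 20 min compound exposure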
KCNK9 block = human KCNK9 channel inhibition | Q9NPC2 | AID 488922 | B-score at 10 µM | HEK293 KCNK9, FluxOR thallium flux fluorescence; active compounds read low | 310,000 tested, 1.2% active;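 active = ratio B-score over 3 SD below the library mean, with starting fluorescence within 5 SD of its mean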;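 also: negative B-score means less thallium flux so channel inhibition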
KCNQ1 act = potentiates or activates the human KCNQ1 potassium channel. P51787. CHO-K1 KCNQ1, thallium flux FluxOR fluorescence; active compounds read high. B-score at 10 µM. AID 2648. 310,000 tested, 0.35% active;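 active = fluorescence ratio B-score, a plate-corrected score, at least three library SD, with initial intensity B-score within 5 SD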
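Assay system: stable KCNQ1 CHO-K1 line; medium: assay buffer, equal DMSO in all wells; timing: 90 min dye loading and 20 min compound exposure, both at room temperature; technique: kinetic FluxOR thallium fluorescence, 10-s 1-Hz baseline, 110-s post-stimulus read; read-out basis: B score of baseline-normalized fluorescence ratio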
Kir21 block = inhibitors of mouse Kir2.1 inward-rectifier potassium channel; P35561; HEK293-Kir2.1, FluxOR thallium flux fluorescence; active compounds read low; B-score at 10 µM; 310,000 tested, 0.85% active; AID 1672;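 active = fluorescence ratio B-score at or below minus 3 SD of library scores, with starting-brightness B-score within 2 SD, cut at about -4.2 in these data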;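 also: channel flux triggered by added potassium and thallium sulfate stimulus; B-score of peak minus minimum fluorescence over baseline after thallium stimulus; more negative B-score means stronger Kir2.1 block with less thallium influx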
KCNK3 inh conf = human KCNK3 channel inhibition, confirmation assay. shares compounds with KCNK3 block. CHO-KCNK3 thallium flux, FluxOR fluorescence; 0% buffer, 100% carvedilol maximal block. ratio percent of control, % at 10 µM. 2,400 tested, 99% active. AID 651638;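 active = ratio percent of control, averaged over triplicates, above buffer control mean plus 5 SD, cut at about 64% in these data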;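 also: ratio is the fluorescence rise from min to max over baseline after thallium stimulus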
KCNK3 uninduced = counter-screen for KCNK3 inhibitors: effect in non-induced cells; thallium flux ratio (lower = more inhibition) at 10 µM; non-induced KCNK3 parental cells, FluxOR thallium flux; active compounds read low; shares compounds with KCNK3 block; 2,400 tested, 40% active;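 active = thallium flux ratio, averaged over three wells, more than 5 SD below the buffer control mean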;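 also: host cells are CHO cells without KCNK3 induction; ratio is peak minus trough fluorescence over baseline then normalized to buffer controls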
Starred values were filed as active, the others as inactive; i = inactive; · = no result given.

SMILES	hERG protect	KCNK3 block	KCNQ1 block	KCNK9 block	KCNQ1 act	Kir21 block	KCNK3 inh conf	KCNK3 uninduced
Cn1nc(C(C)(C)C)cc1NC(=O)Nc1ccc(F)cc1F	-8	i	i	i	i	0.59	·	·
CCN(Cc1ccc(OC)c(F)c1)C(=O)/C=C/c1ccc(S(=O)(=O)N2CCOCC2)cc1	·	i	·	·	·	·	·	·
Cc1ccc(Cl)c(OCC(=O)Nc2ccccc2N2CCCCC2)c1	-14	-10*	i	i	i	-2.2	123*	0.15*
Cc1ccc2oc(-c3cccc(NC(=O)c4ccc(Br)o4)c3)nc2c1	-8	-11*	i	i	i	-0.63	105*	i
CC/C(=C\c1oc2cc3ccccc3cc2[n+]1CC)Nc1ccccc1	-27	-10*	9*	i	i	-3.1	127*	0.14*
NC(N)=N/N=C/c1ccc(OCc2ccc(Cl)cc2)cc1	-30	-10*	7*	i	i	-9.8*	70*	i
COc1ccc(NC(=O)CSCC(=O)N(C)CC(=O)Nc2ccc(Cl)c(C(F)(F)F)c2)cc1	-14	i	i	i	i	-1.2	·	·
O=C(c1cc2nc(-c3ccc(F)cc3)cc(C(F)(F)F)n2n1)N1CCCCC1c1cccnc1 (stereo unspecified)	-23	-11*	i	i	i	0.44	121*	0.14*
COc1cc([N+](=O)[O-])ccc1NC(=O)CN1C(=O)NC2(CCCCC2C)C1=O (stereo unspecified)	·	i	·	·	·	·	·	·
Cc1nc2c(sc3nc(N4CCOCC4)c4c(c32)CC(C)(C)OC4)c(-c2ccc(Cl)cc2)c1C(=O)O	-16	i	i	i	i	1.6	·	·
CCOc1ccc(C(=O)Nc2cccc(C(=O)O)c2)cc1Cl	-7	i	i	i	i	-0.04	·	·
CCCCCCCOC(=O)c1ccc(OC(=O)c2cccnc2)cc1	-8	-9.4*	i	i	i	2	136*	0.14*
CC(C)(C)c1ccc(NC(=O)COC(=O)C2CCCC2)cc1	·	i	·	·	·	·	·	·
C=CCn1c(SCc2csc(C)n2)nc2sc3c(c2c1=O)CCCC3	-9	-8.9*	i	i	i	0.02	122*	0.14*
CCOc1cc(C(=S)N2CCOCC2)ccc1OC(=O)c1cccc(C)c1	-3	-9.1*	i	i	i	1.1	114*	i
Oc1[nH]c2ccc(Br)cc2c1N=NC(=S)Nc1ccc(F)cc1	-13	i	i	i	i	0.74	·	·
COC(=O)c1cn(CCOc2ccccc2OC)c2ccccc12	-11	i	i	i	i	-3.1	·	·
CC(=O)Oc1ccc(C(=O)Nc2cccc(-c3nnc(-c4ccco4)o3)c2)cc1	-12	-9.3*	i	i	i	-0.01	85*	i
CC(/C=N/NC(=O)c1nnn(-c2nonc2N)c1CN(C)C)=C\c1ccco1	-7	i	i	i	i	-1.1	·	·
COCCNC(=O)CS(=O)(=O)Cc1nc(-c2ccc(C)cc2)oc1C	-3	i	i	i	i	0.73	·	·
CC1(C)Cc2c(C#N)c(SCCO)nc(N3CCOCC3)c2CO1	-11	i	i	i	i	0.22	·	·
CSc1ccc(CN(C)C(=O)C(c2ccccc2)c2ccccc2)cc1	-7	-10*	i	i	i	-0.18	126*	0.13*
O=C(Nc1ccc(Cl)cc1)c1cc(Br)ccc1OCC(=O)N1CCOCC1	-3	-10*	i	i	i	-0.04	112*	i
Cc1ccccc1OCC(O)Cn1c2ccccc2c2ccccc21 (stereo unspecified)	-5	-9.7*	i	-6.7*	i	-1.2	131*	0.13*
